According to article PMC4761526 (Journal of pharmaceutical sciences, 2016):
Several values for one entry are separate records, joined by “and”; a condition that tells them apart may be missing. Equal values may be shown once. One block for each molecule: values may come before it.

Columns and labels:
MRP2 = MRP2 (Homo sapiens, UniProt Q92887); assay: CDF directional; format: cell-based
MRP2 and/or MRP3 = assay: Net CDF uptake into Caco-2 grown on 24-well plates after CDFA exposure; format: cell-based, human; conditions: 100 μM compound, 30 min with 5 μM CDFA, cells on plastic
[1] = tested on: esterase-mediated conversion of CDFA to CDF; assay: CDFA hydrolysis to CDF by Caco-2 cells; format: cell-based, human; conditions: 100 μM compound
How it was run: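 Caco-2 cells from ATCC, used at passages 35–55, grown in DMEM with 10% FBS, 1% non-essential amino acids, 1 mM sodium pyruvate and 2 mM L-glutamine at 37°C in 5% CO2. CDFA was taken from a 5 mM stock in 1:1 DMSO:ethanol. CDF formation was expressed as specific activity per mg protein under initial-rate conditions, N = 3 per condition.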

[2] = tested on: genistein conjugative metabolism; assay: Genistein conjugative metabolism; format: in vitro ADME, human
Caco-2 [3] = assay: Lucifer yellow permeability in Caco-2; format: in vitro ADME, human; conditions: control vs in the presence of 50 μM glyceollin
Caco-2 [4] = assay: Genistein conjugate metabolite excretion from Caco-2; format: in vitro ADME, human

MRP2, sequence (Q92887 whole entry): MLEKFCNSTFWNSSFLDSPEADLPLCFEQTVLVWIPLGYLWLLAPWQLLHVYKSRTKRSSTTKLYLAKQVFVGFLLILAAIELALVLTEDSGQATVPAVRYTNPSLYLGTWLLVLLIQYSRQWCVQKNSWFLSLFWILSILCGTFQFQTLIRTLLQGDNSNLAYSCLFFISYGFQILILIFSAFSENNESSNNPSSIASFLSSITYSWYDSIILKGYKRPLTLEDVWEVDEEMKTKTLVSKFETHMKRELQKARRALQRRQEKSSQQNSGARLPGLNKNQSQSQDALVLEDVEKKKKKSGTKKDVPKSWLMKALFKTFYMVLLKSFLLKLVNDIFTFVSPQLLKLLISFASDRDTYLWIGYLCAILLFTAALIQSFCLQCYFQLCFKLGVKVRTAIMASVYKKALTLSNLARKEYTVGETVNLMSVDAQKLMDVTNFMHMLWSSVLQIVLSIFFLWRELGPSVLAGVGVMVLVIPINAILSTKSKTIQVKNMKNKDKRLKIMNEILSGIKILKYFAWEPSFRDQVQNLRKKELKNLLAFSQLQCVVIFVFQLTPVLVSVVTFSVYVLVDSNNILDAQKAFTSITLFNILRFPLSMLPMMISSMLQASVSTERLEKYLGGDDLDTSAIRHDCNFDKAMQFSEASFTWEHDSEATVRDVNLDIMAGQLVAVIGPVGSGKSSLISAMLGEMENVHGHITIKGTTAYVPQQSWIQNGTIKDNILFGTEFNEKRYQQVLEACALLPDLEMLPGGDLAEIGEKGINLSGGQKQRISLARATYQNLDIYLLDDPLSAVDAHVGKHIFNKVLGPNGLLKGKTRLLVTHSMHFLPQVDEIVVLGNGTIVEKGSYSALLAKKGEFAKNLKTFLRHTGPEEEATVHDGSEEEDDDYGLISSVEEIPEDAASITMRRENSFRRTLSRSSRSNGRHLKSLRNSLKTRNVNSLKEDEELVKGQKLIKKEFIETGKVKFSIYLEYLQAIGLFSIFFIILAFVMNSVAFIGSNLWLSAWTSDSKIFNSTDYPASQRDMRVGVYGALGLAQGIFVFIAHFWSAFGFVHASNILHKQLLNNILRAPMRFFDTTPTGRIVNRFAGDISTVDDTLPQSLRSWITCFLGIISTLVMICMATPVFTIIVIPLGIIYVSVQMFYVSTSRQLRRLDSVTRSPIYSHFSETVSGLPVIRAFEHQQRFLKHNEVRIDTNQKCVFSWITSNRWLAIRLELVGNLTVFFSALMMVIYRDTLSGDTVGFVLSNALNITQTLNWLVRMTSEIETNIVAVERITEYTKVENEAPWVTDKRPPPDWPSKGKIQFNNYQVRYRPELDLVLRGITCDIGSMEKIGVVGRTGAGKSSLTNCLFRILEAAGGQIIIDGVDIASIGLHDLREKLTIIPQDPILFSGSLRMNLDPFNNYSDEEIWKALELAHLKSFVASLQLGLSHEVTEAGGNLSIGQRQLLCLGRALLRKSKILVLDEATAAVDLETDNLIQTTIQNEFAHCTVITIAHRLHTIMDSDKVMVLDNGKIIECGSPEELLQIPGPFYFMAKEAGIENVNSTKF

Molecule: 5 (and 6)-Carboxy-2′,7′-dichloroflourescein [CDF]
CDF permeability, BA direction vs. AB direction (MRP2; control conditions, no inhibitor): 3.7 ± 0.36 fold

Molecule: Lucifer yellow
lucifer yellow permeability (Caco-2 [3]): 0.13 ± 0.035 × 10^-5 cm/s

Now from value to molecule, other results behind:

CDF AB directional transport (MRP2; 100 μM compound vs control): statistically significant increase
CDF BA directional transport (MRP2; 100 μM compound vs control): statistically significant reduction
CDF cell concentration at the conclusion of the 2-hour incubation (MRP2; 100 μM compound, both transport directions): reduced
IC50 for reduction of CDF BA/AB permeability ratio (MRP2; 10, 30 or 100 μM compound): 22 µM
Molecule: CN(C)C(=O)CCSC(SCCC(=O)O)c1cccc(/C=C/c2ccc3ccc(Cl)cc3n2)c1 (stereo not drawn) [MK-571]
CDF uptake (MRP2 and/or MRP3): significant reduction
rate of esterase-mediated conversion of CDFA to CDF [1]: did not alter
CDFA hydrolysis specific activity (initial rate) ([1]; 5 μM CDFA, control 6.0): 8.5 nM/min/mg protein

fraction of genistein metabolized to conjugates (Fm), average ([2]; control vs 30 μM glyceollin, average of two experiments): 47% ± 10.5% and 47%
Molecule: O=c1c(-c2ccc(O)cc2)coc2cc(O)cc(O)c12 [genistein]

intracellular genistein conjugates ([2]; Caco-2): 9 ± 2.7 pmoles/filter
apical metabolite excretion rate (Caco-2 [4]): 6.5 ± 0.61 × 10^-5 nmoles/sec
Molecule: glyceollin
